# In ChEMBL document CHEMBL4376902, “CN128: A New Orally Active Hydroxypyridinone Iron Chelator” (J Med Chem, 2020):
# Active and inactive are the calls of the source. The rule behind the calls is not given here.
# Key:
# [1] = Toxicity in Sprague-Dawley rat assessed as induction of histopathological changes in pancreas at 25 to 116 mg/kg, po dosed daily for 4 weeks and measured after additional 4 weeks period in absence of drug; format: organism-based; conditions: in vivo, 672 h
# [2] = Toxicity in Sprague-Dawley rat assessed as induction of histopathological changes in bone marrow at 25 to 116 mg/kg, po dosed daily for 4 weeks and measured after additional 4 weeks period in absence of drug; format: organism-based; conditions: in vivo, 672 h
# [3] = Toxicity in Sprague-Dawley rat assessed as induction of mortality at 200 mg/kg, po dosed once daily for 2 months as 5 days per week schedule; format: organism-based; conditions: in vivo, 120 h
# [4] = Toxicity in Sprague-Dawley rat assessed as induction of histopathological changes in thymus at 25 to 116 mg/kg, po dosed daily for 4 weeks and measured after additional 4 weeks period in absence of drug; format: organism-based; conditions: in vivo, 672 h
# Rattus norvegicus [5] = assay: Iron scavenging activity in 59Fe-ferritin-loaded rat assessed as iron mobilization level at 450 umol/kg, po dosed 1 hr after 59Fe-ferritin injection and measured 24 hrs after 59Fe-ferritin injection by gamma counting method relative to control; format: functional
# How it was run: (§1)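 Male SD rats, 300 g, fasted overnight, given about 1 μC 59Fe-ferritin i.v. under isoflurane. Chelator gavaged 1 h later, then rats housed in metabolic cages; food returned 1 h after dosing. Killed 24 h after 59Fe-ferritin. Urine, faeces, liver and gut gamma-counted. 8 rats per condition.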
# Rattus norvegicus [6] = assay: Iron scavenging activity in 59Fe-ferritin-loaded rat assessed as iron mobilization level at 150 to 450 umol/kg, po dosed 1 hr after 59Fe-ferritin injection and measured 24 hrs after 59Fe-ferritin injection by gamma counting method relative to control; format: functional, organism-based; how it was run: as §1
# [7] = Metal chelating activity assessed as iron chelation
# How it was run: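 Automated spectrophotometric titration at ca. 40 µM iron complex, 50 mm path. pH raised in 0.1-unit steps with 0.1 M KOH, 3 min equilibration per step, up to pH 12.0. Competition with metal hydrolysis species; spectra fitted over 400-700 nm using literature hydrolysis constants to give stability constants.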
# [8] = Drug uptake in rat bile treated with 150 umol/kg, po (R) -3,4-Dihydroxy-1-(1 -hydroxy-3-phenylpropan-2-yl)-2-methyl- pyridin-1-ium Chloride assessed as compound formation by LC/TOF/MS/MS analysis; format: ADME, organism-based; conditions: in vivo
# How it was run: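 Bile collected from rats after an oral dose of 150 μmol/kg. Metabolites characterised by β-glucuronidase hydrolysis and LC-TOFMS/MS. M2/M1 ratio followed over 8 h.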
# [9] = Drug metabolism in rat liver microsomes assessed as oxidative metabolism incubated for 1 hr relative to deferiprone; format: ADME, Microsome
# Mus musculus [10] = assay: Toxicity in mouse assessed as reduction in erythrocyte population at 200 mg/kg, po dosed once daily for 2 months as 5 days per week schedule; conditions: in vivo, 120 h
# Mus musculus [11] = assay: Toxicity in mouse assessed as reduction in lymphocytes counts at 200 mg/kg, po dosed once daily for 2 months as 5 days per week schedule; conditions: in vivo, 120 h
# Mus musculus [12] = assay: Toxicity in mouse assessed as reduction in neutrophils counts at 200 mg/kg, po dosed once daily for 2 months as 5 days per week schedule; conditions: in vivo, 120 h
# Mus musculus [13] = assay: Toxicity in mouse assessed as reduction in total white cell counts at 200 mg/kg, po dosed once daily for 2 months as 5 days per week schedule; conditions: in vivo, 120 h
# [14] = Drug metabolism in human liver microsomes assessed as oxidative metabolism incubated for 1 hr relative to deferiprone; format: ADME, Microsome
# Mus musculus [15] = assay: Toxicity in mouse assessed as reduction in monocytes counts at 200 mg/kg, po dosed once daily for 2 months as 5 days per week schedule; conditions: in vivo, 120 h
# [16] = Drug metabolism in human liver microsomes assessed as glucuronidation incubated for 1 hr relative to deferiprone; format: ADME, Microsome
# How it was run: (§2)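 Compound incubated 1 h with rat or human liver microsomes, n = 4, mean ± SD. Glucuronide formed given as percentage of total chelator added. Oxidative metabolism assessed separately.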
# [17] = Drug metabolism in rat liver microsomes assessed as glucuronidation incubated for 1 hr relative to deferiprone; format: ADME, Microsome; how it was run: as §2
# Mus musculus [18] = assay: Toxicity in mouse assessed as effect on platelet population at 200 mg/kg, po dosed once daily for 2 months as 5 days per week schedule; conditions: in vivo, 120 h
# Mus musculus [19] = assay: Toxicity in mouse assessed as reduction in eosinophils counts at 200 mg/kg, po dosed once daily for 2 months as 5 days per week schedule; conditions: in vivo, 120 h
# Mus musculus [20] = assay: Toxicity in mouse assessed as increase in reticulocyte population at 200 mg/kg, po dosed once daily for 2 months as 5 days per week schedule; conditions: in vivo, 120 h
smiles,measurement,setting,value
Cc1c(O)c(=O)ccn1C [DEFERIPRONE],Activity,[1],Non-Toxic
same,Activity,[2],Non-Toxic
same,Activity,[3],Non-Toxic
same,Activity,[4],Non-Toxic
same,Activity,Rattus norvegicus [5],11.8%
Cc1c(O)c(O)cc[n+]1[C@@H](CO)CC(C)C.[Cl-],Activity,Rattus norvegicus [5],8.2%
CCc1c(O)c(O)cc[n+]1[C@@H](CO)CC(C)C.[Cl-],Activity,Rattus norvegicus [5],13.6%
CCc1c(O)c(O)cc[n+]1[C@H](CO)[C@@H](C)CC.[Cl-],Activity,Rattus norvegicus [5],5.5%
CCc1c(O)c(O)cc[n+]1[C@H](CO)Cc1ccccc1.[Cl-],Activity,Rattus norvegicus [5],13.1%
CC[C@H](C)[C@@H](CO)[n+]1ccc(O)c(O)c1C.[Cl-],Activity,Rattus norvegicus [5],10.8%
Cc1c(O)c(O)cc[n+]1[C@@H](C)CO.[Cl-],Activity,Rattus norvegicus [5],11.9%
CCc1c(O)c(O)cc[n+]1[C@@H](CO)Cc1ccccc1.[Cl-],Activity,Rattus norvegicus [6],Dose-dependent effect
same,Activity,Rattus norvegicus [5],22.3%
Cc1c(O)c(O)cc[n+]1[C@H](C)CO.[Cl-],Activity,Rattus norvegicus [5],6.5%
CCc1c(O)c(O)cc[n+]1CCO.[Cl-],Activity,Rattus norvegicus [5],2.4%
CCc1c(O)c(O)cc[n+]1[C@@H](C)CO.[Cl-],Activity,Rattus norvegicus [5],16%
Cc1c(O)c(O)cc[n+]1[C@@H](CO)C(C)C.[Cl-],Activity,Rattus norvegicus [5],8%
Cc1c(O)c(O)cc[n+]1CCO.[Cl-],Activity,Rattus norvegicus [5],4%
CCc1c(O)c(O)cc[n+]1[C@H](CO)CC(C)C.[Cl-],Activity,Rattus norvegicus [5],10.3%
CCc1c(O)c(O)cc[n+]1[C@@H](CO)C(C)C.[Cl-],Activity,Rattus norvegicus [5],10.6%
CCc1c(O)c(O)cc[n+]1[C@H](CO)C(C)C.[Cl-],Activity,Rattus norvegicus [5],7.9%
Cc1c(O[C@@H]2O[C@H](C(=O)O)[C@@H](O)[C@H](O)[C@H]2O)c(=O)ccn1[C@@H](CO)Cc1ccccc1,Activity,[7],inactive
same,Drug uptake,[8],Metabolite_Detected
CCc1c(O)c(O)cc[n+]1[C@H](C)CO.[Cl-],Activity,Rattus norvegicus [5],10.5%
Cc1c(O)c(=O)ccn1[C@@H](CO[C@@H]1O[C@H](C(=O)O)[C@@H](O)[C@H](O)[C@H]1O)Cc1ccccc1,Activity,[7],Active
same,Drug uptake,[8],Metabolite_Detected
Cc1c(O)c(O)cc[n+]1[C@H](CO)C(C)C.[Cl-],Activity,Rattus norvegicus [6],Dose-dependent effect
same,Activity,Rattus norvegicus [5],18.7%
Cc1c(O)c(O)cc[n+]1[C@H](CO)CC(C)C.[Cl-],Activity,Rattus norvegicus [5],5.8%
Cc1c(O)c(O)cc[n+]1[C@H](CO)Cc1ccccc1.[Cl-],Drug metabolism,[9],Metabolite_Detected
same,Activity,Mus musculus [10],Non-Toxic
same,Activity,Mus musculus [11],Non-Toxic
same,Activity,Mus musculus [12],Non-Toxic
same,Activity,[3],Non-Toxic
same,Activity,Mus musculus [13],Non-Toxic
same,Drug metabolism,[14],Metabolite_Detected
same,Activity,Mus musculus [15],Non-Toxic
same,Drug metabolism,[16],Metabolite_Detected
same,Drug metabolism,[17],Metabolite_Detected
same,Activity,Rattus norvegicus [5],12.8%
same,Activity,Mus musculus [18],Non-Toxic
same,Activity,Mus musculus [19],Non-Toxic
same,Activity,Mus musculus [20],Non-Toxic
